The record followed here is PubChem BioAssay.

The nature of experiment [1]: inhibitors of TNFa-induced NFkB p65 translocation, primary screen, imaging, HUVEC, MLSMR starter and 10KST1 sets (AID 438;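 active = inhibition above 20% together with a positive visual image hit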;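 also: compound added about 3h40 before a 20 min TNFalpha stimulation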;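 as to inhibition: signal is the nuclear over cytoplasmic p65 intensity ratio per well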). Particulars: HUVEC TNFa-induced p65 nuclear translocation; cell count: measured here: nuclei count (cytotoxicity indicator), at 2.08 µM; inhibition: at 2 µM, stronger effect = higher value, 0% TNFa-plus-vehicle, 100% no-TNFa wells.
The nature of experiment [2]: inhibitors of mutant huntingtin aggregation, primary screen, imaging, exon1htt(103Q)mCFP cells, high-content imaging (AID 483;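 active = visual image review flags a hit and inhibition of aggregation exceeds 20%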;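 also: compound exposure lasted 3 days before fixation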;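 as to nuclei count: percent of the per-plate median nuclei count of sample wells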). Particulars: exon1htt(103Q)mCFP cell line, aggregate imaging, at 2 µM; inhibition of aggregation: stronger effect = higher value; nuclei count: measured here: cell count, toxicity.
Experiment [3] is described as follows: inhibitors of E-selectin induction by TNFa, primary screen, imaging, HUVEC, immunofluorescence, MLSMR starter and 10KST1 sets (AID 487;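 active = visually confirmed hit in the image check and inhibition above 20%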;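 as to inhibition: signal is fraction of cell area covered by stained E-selectin grains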;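 as to nuclei count: 100% = median nuclei count of all wells on the same plate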). Particulars: HUVEC TNFalpha-induced E-selectin immunofluorescence imaging, at 2 µM; inhibition: stronger effect = higher value; nuclei count: measured here: cell number, toxicity.
Experiment [4] has as its target Voltage-gated potassium channel subunit beta-2 (Rattus norvegicus) (UniProt P62483). Nature of the experiment: KvBeta enzyme negative modulators, primary screen, biochemical, NADPH fluorescence (AID 622;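 active = fluorescence slope higher than the sample average by over 3 SD, cut at about -0.22 in these data, passing the limit was not always enough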;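 also: slope of raw intensity against log time taken from 70 to 1610 s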). Particulars: recombinant KvBeta, 4-cyanobenzaldehyde reduction, at 10 µM, stronger effect = higher value.
The target is the same in experiment [5]. The experiment is described as follows: KvBeta positive modulators, primary screen, biochemical, NADPH fluorescence (AID 623;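 active = NADPH fluorescence slope more negative than the mean of all samples by about 3 SD, 99.7% confidence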;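 also: fluorescence intensity change per second fitted from 20 to 320 s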). Particulars: Recombinant KvBeta, NADPH fluorescence decrease slope, 10 min; at 10 µM; stronger effect = lower value.
Experiment [6] has as its target Alpha-2C adrenergic receptor (Homo sapiens) (UniProt P18825). Nature of the experiment: modulators of alpha2C/GIRK thallium flux, primary screen, cell-based, HEK293 alpha2C/GIRK1/2 (AID 624;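 active = fluorescence slope after compound addition differing from the mean of all screened samples at 99.7% confidence, in either direction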;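 also: slope of fluorescence ratio to pre-addition baseline per second over 15 to 24 s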). Particulars: thallium flux BTC fluorescence, at 10 µM, actives lie on both sides.
Experiment [7] in a line: inhibitors of larval lipid processing in zebrafish, primary screen, whole organism, PED6 fluorescence, gall bladder and intestine (AID 686).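 Also: larvae 5 to 7 days old with five fish per well; signal comes from phospholipase A2 cleavage of quenched PED6 carried via bile; overnight exposure to compound and PED6 before scoring.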 Particulars: Zebrafish larvae PED6 lipid processing, fluorescence scoring; screened at 20 µM (by protocol). In outline: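 System: live zebrafish larvae aged 5-7 days, whole organism; measure: graded gall bladder and intestinal fluorescence inhibition per well; incubation: overnight exposure; reagent: ingested quenched lipid PED6 at 100 nM; signal: By-eye fluorescence microscopy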

Experiment [8] is described as follows: inhibitors of Sendai virus-induced IRF3 signaling, primary screen, TLR/RLR signaling modifier project, cell-based, Sendai virus stimulus, luciferase, 10K MLSCN set (AID 602276;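 active = inhibition at or above 50% at 10 µM; inactive = inhibition below 50%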;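 also: firefly luciferase from ISG56 promoter only with Renilla not read in this screen; 0% = Sendai virus plus DMSO and 100% = medium plus DMSO without virus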). Particulars: HEK293 RL24 IRF3 luciferase reporter, at 10 µM, stronger effect = higher value. Background: In a reporter assay the amount or activity of a reporter protein is the signal.
Experiment [9] is described as follows: inhibitors of poly I:C-induced TLR3 signaling, primary screen, cell-based, poly I:C stimulus, luciferase, 10K MLSCN set (AID 602277;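 active = inhibition of the reporter signal at or above 50%; inactive = inhibition below 50%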). Particulars: HEK293-TLR3 RL24 IRF3 luciferase reporter, at 10 µM, stronger effect = higher value.

Calls of active or inactive are those of the source.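 The calls were made as follows, unless noted: active = a full or partial loss of lipid-probe fluorescence in the fish gall bladder, intestine or both, judged by eye; inactive = no fluorescence loss, or compound toxic to the fish.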

One may read the inhibition as the relative decrease from the control value, in per cent.

Chain of Alpha-2C adrenergic receptor (Homo sapiens) (P18825 whole entry, looked up): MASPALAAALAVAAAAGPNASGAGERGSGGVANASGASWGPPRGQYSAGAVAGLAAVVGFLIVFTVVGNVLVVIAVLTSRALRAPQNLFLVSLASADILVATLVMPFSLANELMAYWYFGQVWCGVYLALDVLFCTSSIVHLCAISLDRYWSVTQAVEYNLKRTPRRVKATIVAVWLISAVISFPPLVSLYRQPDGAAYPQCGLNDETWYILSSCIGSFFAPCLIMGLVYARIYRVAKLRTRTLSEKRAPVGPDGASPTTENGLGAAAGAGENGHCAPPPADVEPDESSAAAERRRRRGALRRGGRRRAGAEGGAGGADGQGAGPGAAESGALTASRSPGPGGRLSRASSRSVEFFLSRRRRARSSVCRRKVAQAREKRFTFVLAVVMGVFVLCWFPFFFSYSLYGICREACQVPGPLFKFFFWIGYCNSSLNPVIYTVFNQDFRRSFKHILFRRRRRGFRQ
Chain of Voltage-gated potassium channel subunit beta-2 (Rattus norvegicus) (P62483 whole entry, looked up): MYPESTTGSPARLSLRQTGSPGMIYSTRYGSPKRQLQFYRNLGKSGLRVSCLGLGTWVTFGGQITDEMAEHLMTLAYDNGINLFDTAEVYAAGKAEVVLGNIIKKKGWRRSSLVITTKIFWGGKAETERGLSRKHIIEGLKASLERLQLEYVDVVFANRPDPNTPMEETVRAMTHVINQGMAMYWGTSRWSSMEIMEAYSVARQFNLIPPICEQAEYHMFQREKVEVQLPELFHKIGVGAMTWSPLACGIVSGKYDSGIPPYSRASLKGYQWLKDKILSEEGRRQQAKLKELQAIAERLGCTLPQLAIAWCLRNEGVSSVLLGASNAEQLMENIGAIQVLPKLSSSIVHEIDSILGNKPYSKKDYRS

As for `Cc1ccc2c(C(=O)CN3CCSCC3)c(C)[nH]c2c1`, in experiment [1], the cell count worked out at 634. The inhibition in experiment [1] was 4.8% (inactive); in experiment [3] it was 2.2% (inactive); in [8] it was -12.6% (inactive); in [9], -12.9% (inactive). Further, the inhibition of aggregation in experiment [2] is -7.9% (inactive). Besides, the nuclei count in experiment [2] is 106%; in experiment [3], 104%. Moreover, in experiment [4], the fluorescence slope was -0.386 (inactive). Besides, in experiment [5], the NADPH fluorescence slope was -8.2e-05 (inactive). In addition, the slope in [6] was 0.00551 (inactive). Also, in [7], the outcome was inactive.
For `C#CCSc1nc(-c2cccs2)ccc1C#N`, in [1], the cell count came out at 340. In addition, the inhibition in [1] was -1% (inactive); in [3], -85.2% (inactive); in experiment [8], -10.7% (inactive); in [9], 5.18% (inactive). Further, the inhibition of aggregation in experiment [2] was -15% (inactive). Further, the nuclei count in [2] turned out to be 92.8%; in experiment [3] it was 112%. Besides, in experiment [4], the fluorescence slope was -0.5 (inactive). For the same molecule, the NADPH fluorescence slope in [5] is 5.7e-06 (inactive). Moreover, the slope in experiment [6] was 0.00646 (inactive). Moreover, the molecule was called inactive in [7].
For the molecule `c1ccc(OCCCn2nnc(-c3ccncc3)n2)cc1`, the cell count in [1] is 604. The inhibition in [1] is -9.9% (inactive); in experiment [3] it was -57.3% (inactive); in experiment [8], 13.2% (inactive); in experiment [9], -7.55% (inactive). In addition, the inhibition of aggregation in [2] is 2.3% (inactive). Further, the nuclei count in experiment [2] was determined as 91.9%; in experiment [3] it was 114%. Also, in experiment [4], the fluorescence slope is -0.454 (inactive). Also, the NADPH fluorescence slope in experiment [5] is -2.7e-05 (inactive). The slope in experiment [6] was 0.00445 (inactive). Also, the outcome in [7] was inactive.
Take `CC1CC(C)CN(c2nc3c(c(=O)[nH]c(=O)n3C)n2CCCSc2nc3ccccc3s2)C1` (stereo unspecified): in [1], the cell count was found to be 383. The inhibition in experiment [1] was -4.3% (inactive); in experiment [3], -83.6% (inactive); in experiment [8] it was 10.4% (inactive); in experiment [9], 11.5% (inactive). Besides, in experiment [2], the inhibition of aggregation is 33.6% (inactive). In addition, the nuclei count in [2] was found to be 97.2%; in experiment [3], 107%. In addition, the fluorescence slope in experiment [4] is -0.445 (inactive). Also, the NADPH fluorescence slope in experiment [5] was -5e-05 (inactive). The slope in experiment [6] is 0.00577 (inactive). The call in [7] was inactive.
Consider `Cc1nc2ccccc2nc1OCC(=O)Nc1cc(C(F)(F)F)ccc1N1CCOCC1`, for which, in experiment [1], the cell count came out at 410. Besides, the inhibition in experiment [1] was -5.6% (inactive); in experiment [3], 80.7% (active); in experiment [8], 12.4% (inactive); in [9] it was 8.99% (inactive). In experiment [2], the inhibition of aggregation was 19.2% (inactive). In addition, the nuclei count in experiment [2] amounted to 85.4%; in experiment [3], 113%. The fluorescence slope in experiment [4] was -0.429 (inactive). Also, the NADPH fluorescence slope in experiment [5] is -3e-05 (inactive). Besides, the slope in experiment [6] was 0.00495 (inactive). For the same molecule, in experiment [7], the outcome was inactive.
For `COc1ccc(CSCCN)cc1Cl`, the cell count in experiment [1] stood at 431. Also, the inhibition in experiment [1] is -3.8% (inactive); in experiment [3], 27.2% (inactive); in [8], -7.54% (inactive); in experiment [9], -8.95% (inactive). Further, the inhibition of aggregation in experiment [2] is -22.4% (inactive). The nuclei count amounted to 104% in experiment [2] and 107% in experiment [3]. In addition, the fluorescence slope in [4] was -0.4 (inactive). Besides, the NADPH fluorescence slope in experiment [5] was -9.7e-05 (inactive). Moreover, the slope in [6] was 0.00556 (inactive). In experiment [7], the outcome was inactive.
With `CCOC(=O)C1CCN(CC(=O)Nc2c(C(=O)OC)[nH]c3ccc(Cl)cc23)CC1`, the cell count in experiment [1] stood at 340. The inhibition was 4.8% (inactive) in experiment [1], -29.3% (inactive) in experiment [3], 8.17% (inactive) in experiment [8] and -16.2% (inactive) in [9]. Besides, the inhibition of aggregation in experiment [2] was -27.5% (inactive). Moreover, the nuclei count in experiment [2] was 104%; in experiment [3] it was 107%. Further, the fluorescence slope in experiment [4] is -0.383 (inactive). Further, the NADPH fluorescence slope in [5] was -6.2e-05 (inactive). In addition, the slope in [6] is 0.00328 (inactive). In addition, in [7], the call was inactive.
Take `CC12CN3CCN(CC(C3)C1(O)CN1CCCCC1)C2` (stereo unspecified): the cell count in experiment [1] came out at 305. In addition, the inhibition in experiment [1] is 1.7% (inactive); in experiment [3], -66.3% (inactive); in experiment [8], 10.7% (inactive); in experiment [9] it was 35.8% (inactive). Besides, the inhibition of aggregation in [2] is -16.8% (inactive). Besides, the nuclei count in [2] is 111%; in experiment [3] it was 121%. Also, in [4], the fluorescence slope is -0.347 (inactive). Besides, the NADPH fluorescence slope in [5] was -5.6e-05 (inactive). Also, the slope in [6] was 0.00521 (inactive). In addition, in experiment [7], the outcome was inactive.
Take `Cc1ccc(C(=O)Nc2c(C(=O)N3CCOCC3)cnn2-c2ccccc2)cc1`: the cell count in experiment [1] turned out to be 354. For the same molecule, the inhibition in experiment [1] was 5.4% (inactive); in [3], -6.5% (inactive); in experiment [8], 14% (inactive); in experiment [9] it was 15.4% (inactive). In addition, the inhibition of aggregation in experiment [2] is -0.9% (inactive). Besides, the results for the nuclei count in [2] and in experiment [3] were 102% and 105%, respectively. In experiment [4], the fluorescence slope is -0.321 (inactive). Moreover, in experiment [5], the NADPH fluorescence slope was -3.7e-05 (inactive). Also, in experiment [6], the slope was 0.00471 (inactive). Also, the molecule was called inactive in experiment [7].
Consider `COc1ccc(CN(C(=O)CN2C(=O)COc3ccccc32)C2CCCC2)c(OC)c1`, for which, in [1], the cell count stood at 658. Also, the inhibition in [1] is -3.5% (inactive); in [3] it was 4.9% (inactive); in experiment [8], 21.9% (inactive); in experiment [9] it was 26.4% (inactive). In experiment [2], the inhibition of aggregation was -4.6% (inactive). For the same molecule, the nuclei count in [2] amounted to 102%; in [3] it was 104%. Besides, in experiment [4], the fluorescence slope was -0.435 (inactive). Moreover, the NADPH fluorescence slope in experiment [5] is -6.2e-05 (inactive). In addition, in experiment [6], the slope was 0.00491 (inactive). In [7], the molecule was classed as inactive.
Turning to `CC(C)Cn1c2c(c(O)c(C(=O)Nc3ncccc3O)c1=O)CCCC2`, in experiment [1], the cell count is 576. Also, the inhibition in experiment [1] was -5.9% (inactive); in experiment [3], 26.1% (inactive); in experiment [8], 8.02% (inactive); in experiment [9], 10.1% (inactive). Besides, the inhibition of aggregation in experiment [2] is 9.6% (inactive). Further, the nuclei count stood at 99.1% in experiment [2] and 105% in experiment [3]. In addition, the fluorescence slope in experiment [4] was -0.38 (inactive). Moreover, the NADPH fluorescence slope in experiment [5] is -6.5e-05 (inactive). Besides, the slope in [6] was 0.00432 (inactive). Besides, the outcome in experiment [7] was inactive.
For the molecule `COC(=O)C1C2C=CC3(CN(CC4CCCO4)C(=O)C13)O2` (stereo unspecified), the cell count in experiment [1] was 504. Besides, the inhibition was 4% (inactive) in experiment [1], 9.9% (inactive) in experiment [3], 5.61% (inactive) in [8] and 11.6% (inactive) in experiment [9]. Moreover, the inhibition of aggregation in [2] was -7.3% (inactive). The nuclei count in experiment [2] was 111%; in [3], 98.5%. The fluorescence slope in [4] is -0.457 (inactive). Besides, the NADPH fluorescence slope in [5] was -1.5e-05 (inactive). Besides, the slope in experiment [6] was 0.00504 (inactive). In addition, the molecule was classed as inactive in experiment [7].
On to `Cc1cc(C(=O)COc2cccc3cccnc23)c(C)n1C`, for which the cell count in experiment [1] is 703. In addition, the inhibition is 1.8% (inactive) in [1], -154% (inactive) in experiment [3], -44.6% (inactive) in [8] and -68% (inactive) in [9]. Besides, the inhibition of aggregation in experiment [2] was -22.3% (inactive). Moreover, the figures for the nuclei count in experiment [2] and in [3] were 107% and 117%, respectively. Also, the fluorescence slope in experiment [4] is -0.327 (inactive). Besides, the NADPH fluorescence slope in [5] was -1.7e-05 (inactive). In addition, the slope in experiment [6] is 0.00438 (inactive). The result in experiment [7] was inactive.
